Compounds with a hit are over-represented: about 2.6% of the library has one in this group of screens.
TbMetRS inhib = Trypanosoma brucei MetRS inhibition. purified T. brucei MetRS, ATP depletion, Kinase-Glo luminescence. inhibition, % at 11.9 µM. 360,000 tested, 0.4% active;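 active = inhibition above a per-plate cutoff of the control wells' mean inhibition plus 3 SD, cut at about 5.5% in these data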
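technique = Kinase-Glo luminescence, ATP depletion format | system = purified MetRS (methionyl-tRNA synthetase) enzyme from Trypanosoma brucei | timing = 15 min preincubation, 2 h reaction, all 25 °C | evaluation = percent inhibition versus plate control medians | dosing = single dose, 11.9 µM final nominal, 0.9% final DMSO | also added = substrates ATP, L-methionine and bulk Escherichia coli tRNA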
ABCB6 inh MLPCN = blocks the human ABCB6 transporter; Q9NP58; K562-ABCB6 porphyrin accumulation, flow cytometry, 1 h; stronger effect = lower value; fluorescence ratio to DMSO, % at 10 µM; 360,000 tested, 0.19% active; AID 602162;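 active = fluorescence ratio to DMSO below 75%, the collection mean minus 3 SD; inconclusive = too few cells collected in the well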;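 also: signal is porphyrin accumulated inside mitochondria; lower ratio means ABCB6 inhibition with less porphyrin fluorescence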
MC4R antag cAMP = antagonists of human melanocortin 4 receptor (MC4R); P32245; MC4R-expressing cells, MTII-stimulated cAMP, LANCE TR-FRET; inhibition, % at 6.5 µM; 360,000 tested, 0.48% active; AID 540295;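 active = inhibition above its plate's cutoff, the mean of tested wells on that plate plus 3 SD, cut at about 29% in these data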
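system = U2OS cells with stable human MC4R expression | also added = Melanotan II challenge after compound preincubation | dosing = one concentration, 6.5 µM nominal | incubation = compound 30 min, challenge 1 h, detection 1 h | measured by = TR-FRET with Eu-cAMP and labeled anti-cAMP, 671 nm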
hiPSC survival = increases survival of single human iPS cells. hiPSC single-cell survival, ATPlite luminescence; 100% = ROCK inhibitor wells, 0% = DMSO. survival enhancement, % at 20 µM. 360,000 tested, 0.044% active; in the data active = survival enhancement above about 18%;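 also: cells exposed to compounds for 16 hours before the ATP read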
MC4R ag barr = human MC4R agonism via beta-arrestin; U2OS MC4R beta-arrestin complementation, luminescence; percent of melanotan II response, DMSO zero; 360,000 tested, 0.98% active; activation, % at 8.9 µM;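 active = activation above a per-plate cutoff, the mean activation of sample wells on that plate plus 3 SD, cut at about 8% in these data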
Exocytosis inh = lytic granule exocytosis inhibition; TALL-104 LAMP-1 surface exposure, flow cytometry; cells stimulated with thapsigargin and PMA; inhibition, % at 10 µM; 360,000 tested, 0.66% active;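 active = inhibition above about 55%, limit read from the data; inconclusive = no clear call, values can overlap the other calls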
ABCB6 blocker 1 = inhibitors of human ABC transporter ABCB6; shares compounds with ABCB6 inh MLPCN; K562-ABCB6 porphyrin accumulation, flow cytometry, 1 h; stronger effect = lower value; ratio response (% of DMSO), % at 10 µM; 700 tested, under 10 active; AID 602430;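 active = repeat-averaged ratio response below 75% of DMSO, the collection mean minus 3 SD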;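 also: median porphyrin fluorescence at 575 nm with 488 nm excitation from mitochondria; lower ratio means less porphyrin signal so ABCB6 inhibition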
Tb MetRS conf = Trypanosoma brucei MetRS inhibition confirmed. T. brucei MetRS enzyme, luminescence (ATP depletion). shares compounds with TbMetRS inhib. inhibition, % at 11.9 µM. 1,400 tested, 93% active. AID 624412; in the data active = inhibition above about 7%
Jurkat tox = kills Jurkat cells in T. brucei MetRS counterscreen; shares compounds with TbMetRS inhib; Jurkat cells viability, ATP luminescence; inhibition, % at 8.3 µM; 1,400 tested, 12% active; AID 624413; in the data active = inhibition above about 15%
Tb MetRS inh FP = inhibits T. brucei methionyl tRNA synthetase in orthogonal FP test; shares compounds with TbMetRS inhib; purified T. brucei MetRS, fluorescence polarization; inhibition, % at 11.9 µM; 1,400 tested, 44% active; in the data active = inhibition above about 17%
Each line names hits and unclear results; the compound was inactive in the other large screens (follow-up assays come after a bar, where shown).

O=C1[C@@H]2Cc3c([nH]c4ccccc34)C(c3ccccc3)N2C(=O)CN1CCO (some centres undefined)	none
COc1ccccc1N1CCN(c2ccc([N+](=O)[O-])cc2Cl)CC1	none
CC(=O)Nc1cccc(-c2ccnc3c2CC(C)(C(=O)Nc2cccc(C(F)(F)F)c2)O3)c1 (centres undefined)	none | ABCB6 blocker 1 inactive
CC1(C)CC(=O)C=C(Nc2cc(-c3ccccc3)[nH]n2)C1	ABCB6 inh MLPCN 47.0 | ABCB6 blocker 1 inactive
O=C(C(=O)N1CCN(c2cccc(Cl)c2)CC1)c1c[nH]c2ccccc12	TbMetRS inhib 9.4, MC4R ag barr 8.5 | Tb MetRS conf 12.2 | Jurkat tox inactive | Tb MetRS inh FP inactive
COc1ccc2c(c1OC)C(=O)N(c1ccc3c(c1)CCC3)C2=O	ABCB6 inh MLPCN 63.0 | ABCB6 blocker 1 inactive
Oc1ccc(N=Nc2ccccc2-c2nn[nH]n2)c(O)c1	none
O=C1N(Cc2cccc(Cl)c2)C[C@@H]2C[C@@H](c3cccc4ncccc34)N3CCC[C@@]123	none
O=C(NCc1ccc(F)cc1Cl)C1CCN(S(=O)(=O)N2CCC3(CC2)OCCO3)CC1	ABCB6 inh MLPCN 69.0 | ABCB6 blocker 1 inactive
CCNC(=S)NNC(=O)c1ccc(S(=O)(=O)NCc2ccco2)cc1	TbMetRS inhib 6.2 | Tb MetRS conf 25.4 | Jurkat tox inactive | Tb MetRS inh FP inactive
COc1ccc(Nc2nnc(SCC(=O)N(CC(C)C)C3CCS(=O)(=O)C3)s2)cc1 (centres undefined)	TbMetRS inhib 11 | Tb MetRS conf 29 | Jurkat tox inactive | Tb MetRS inh FP 18
COc1ccc(CCNC(=O)COC(=O)C2=NNC(=O)CC2)cc1	none
Cn1nc(C(F)(F)F)c2cc(C(=O)Nc3ccc(F)c(Cl)c3)sc21	none
COc1cc(/C=C2\SC(=S)N(CCC(=O)Nc3ccc(O)cc3)C2=O)cc(OC)c1OC	none
O=C(CCSc1ccc(Br)cc1)Nc1cccnc1	TbMetRS inhib 6.4 | Tb MetRS conf 10.8 | Jurkat tox inactive | Tb MetRS inh FP inactive
CC1(C(=O)NS(=O)(=O)c2cccs2)CCN1C(=O)C1(c2ccc(Cl)cc2)CCC1 (centres undefined)	none | ABCB6 blocker 1 inactive
COc1ccc(CC(=O)OCC(=O)Nc2ccc(Br)cc2)cc1	TbMetRS inhib 11.0 | Tb MetRS conf 30.9 | Jurkat tox inactive | Tb MetRS inh FP 25.0
CCCOc1ccc(-c2nc(=S)[nH][nH]2)cc1	ABCB6 inh MLPCN 69 | ABCB6 blocker 1 inactive
CC1(C(=O)NS(=O)(=O)c2cccs2)CCN1C(=O)C1(c2ccccc2)CCCC1 (centres undefined)	ABCB6 inh MLPCN 72.0 | ABCB6 blocker 1 inactive
N=C1/C(=C/c2cccn2CCOc2ccccc2)C(=O)N=C2SC=C(c3ccccc3)N12	none
CC(=O)Oc1cccc(/C=C2\Sc3ccccc3C2=O)c1	ABCB6 inh MLPCN 72.0 | ABCB6 blocker 1 inactive
CCCCCC(=O)N1C[C@@H](O)[C@H](n2cc(C3CC3)nn2)C[C@@H]1c1ccc(Cl)cc1	none
CN1CCC(N(C)C(=O)c2ccc(Cl)c(S(=O)(=O)N3CCCCC3)c2)CC1	none
CCCCN(CC)C(=O)CSc1nc2ccccc2c(=O)n1CC1COc2ccccc2O1 (centres undefined)	none
C/C=C(\C)CN1CCN(c2cccc(C)c2C)CC1	ABCB6 inh MLPCN 24.0 | ABCB6 blocker 1 inactive

High-throughput results: PubChem, several laboratories
